PvdQ acylase: blocks Pseudomonas aeruginosa PvdQ acylase activity; purified PvdQ acylase, fluorescence plate reader; inhibition, % at 10 µM; 0.063% of 340,000 active; AID 488965; in the data active = inhibition above about 30%, passing the limit was not always enough;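 also: 0% = vehicle neutral wells and 100% = reference inhibitor wells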
IMP-1 inhibitor: inhibitors of Pseudomonas aeruginosa IMP-1 metallo-beta-lactamase | AID 1556 | 0.45% of 290,000 active | inhibition, % at 5.6 µM | purified IMP-1, nitrocefin hydrolysis, epi-absorbance fluorescence;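 active = inhibition above the mean plus 3 SD of all compounds in the same screening run, cut at about 4.5% in these data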;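 also: 0% = IMP-1 with DMSO and 100% = DMSO wells lacking enzyme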
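Test system: recombinant IMP-1 enzyme, purified / Medium: HEPES buffer pH 7.1 with ZnSO4 and Brij 35 / Doses: single dose, 5.6 µM / Times: 25 °C, 15 min preincubation, 25 min reaction / Detection: Epi-absorbance via hydrolysed-nitrocefin quenching of white-plate fluorescence, 480/530 nm, EDTA stop / Evaluation: percent inhibition from optical density relative to buffer-blank wells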
VIM-2 inh: blocks Pseudomonas aeruginosa VIM-2 metallo-beta-lactamase | purified VIM-2, nitrocefin hydrolysis, epi-absorbance fluorescence | inhibition, % at 5.6 µM | 0.89% of 290,000 active | AID 1527;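 active = inhibition above the mean of all tested compounds plus 3 SD, cutoff set per screening run, cut at about 7.5% in these data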;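 also: red hydrolysis product quenches plate fluorescence so inhibitors raise well fluorescence; 0% = enzyme with DMSO and 100% = DMSO without enzyme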
PLC-gamma1 inh: inhibitors of human phospholipase C gamma1 | AID 720700 | purified PLC-gamma1, fluorogenic substrate, fluorescence | inhibition, % at 12.2 µM | 0.84% of 370,000 active | P19174; in the data active = inhibition above about 9.5%
PLC-beta3 inh: PLC-beta3 (human) inhibition, primary screen; Q01970; Purified PLC-beta3, fluorogenic substrate, fluorescence; inhibition, % at 12.2 µM; 0.18% of 370,000 active;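 also: 0% = median of compound wells on plate and 100% = full blocker control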
PLCgamma1 ctr: inhibits human PLC-gamma1 in PLC-beta3 counter-screen | shares compounds with PLC-gamma1 inh | purified PLC-gamma1, fluorogenic substrate, fluorescence | inhibition, % at 12.3 µM | 3.1% of 3,300 active | AID 743258; in the data active = inhibition above about 9.5%
PLCb3 confirm: confirmation of human PLC-beta3 inhibitors | shares compounds with PLC-gamma1 inh | purified PLC-beta3, fluorogenic substrate fluorescence | inhibition, % at 12.3 µM | 1% of 3,300 active
An asterisk follows results filed as active; · = no result given. Compounds with a hit are over-represented: about 2% of the library has one in this group of screens. Rule as the data show it, unless noted: active = inhibition above about 11%; inactive = the rest.

SMILES | PvdQ acylase | IMP-1 inhibitor | VIM-2 inh | PLC-gamma1 inh | PLC-beta3 inh | PLCgamma1 ctr | PLCb3 confirm
NC1=NC2(CCN(Cc3ccccc3)CC2)n2c(nc3ccccc32)N1 | -8 | -2 | -2 | 12* | 4 | -2 | -5
CN(c1ccccc1C(=O)Nc1cccc([N+](=O)[O-])c1)S(C)(=O)=O | -15 | -3 | 1 | 9.9* | 2 | -6 | -1
CCC1CCCCN1C(=O)CSc1nc2ncccc2[nH]1 (stereo unspecified) | -15 | -2 | 0 | 11* | -7 | -4 | -3
COc1ccc(N2CCN(C3CCCN(C(=O)CN4CCOC4=O)C3)CC2)cc1 (stereo unspecified) | -7 | -2 | -5 | -1 | -2 | · | ·
O=C(CSc1nc2ccccc2c(=O)n1-c1ccc(Cl)c(Cl)c1)Nc1ccc2c(c1)CCC2 | · | · | · | 11* | 4 | -7 | -4
O=c1c2ccccc2n(Cc2ccco2)n1[C@@H](Cc1ccccc1)Cn1cc(-c2ccc(-c3ccccc3)cc2)nn1 | · | · | · | -30 | -50 | · | ·
COCC(=O)N(C)[C@H]1C[C@H]2c3[nH]c4c(-c5ccc6c(c5)OCO6)cccc4c3CCN2C(=O)[C@H]1[C@H](C)O | · | · | · | -10 | -15 | · | ·
O=C(CC1SC(=Nc2ccccc2)N(CCc2c[nH]c3ccccc23)C1=O)Nc1ccccc1F (stereo unspecified) | 0 | -2 | -2 | 9 | 13* | 4 | 7
COc1ccc(C(=O)N2CCC(O)(c3ccc(Cl)cc3)CC2)cc1OC | -13 | 0 | 2 | 1 | 2 | · | ·
CC(C)c1onc(C(=O)N2CCCCCC2)c1[N+](=O)[O-] | -13 | -2 | -3 | 15* | 4 | -3 | -1
CCN1CCN(CCC(=O)Nc2ccc3c(c2)OCO3)CC1 | 10 | -4 | 0 | 13* | 9 | 3 | -6
CCc1ccccc1NC(=O)CN1CCN(C(=O)CNC(=O)c2ccc(N3CCCC3=O)cc2)CC1 | -12 | · | · | 12* | -4 | -4 | 2
CCOc1ccccc1NC(=O)COn1nnc2ccccc21 | -19 | -2 | 0 | 11* | 4 | -4 | -7
Cc1cccc(NC(=S)N(Cc2cccc(Br)c2)CC2CCC(C(=O)O)CC2)c1 (stereo unspecified) | -7 | -2 | 0 | 11* | -1 | -11 | -5
Cc1ccc(Cn2nnc3c(=O)[nH]c(C4CCN(S(=O)(=O)c5cc(C)ccc5C)CC4)nc32)cc1 | 0 | -3 | -1 | 12* | 3 | 6 | 4
COc1ccc2[nH]c3c(c2c1)CCN[C@]31C(=O)N(C)c2ccc(Br)cc21 | · | · | · | 0 | -1 | · | ·
O=C(N/N=C/c1ccc(N2CCCC2)c([N+](=O)[O-])c1)c1cccnc1 | -8 | -1 | 1 | 18* | 16* | -1 | 6
Cc1ccc(Cn2cc(CN3[C@H](C)COc4cc(Br)ccc4S3(=O)=O)nn2)cc1 | · | · | · | 2 | 2 | · | ·
CCOc1cc(CNCCc2ccccc2)ccc1OCC(=O)NC(C)(C)C | -11 | 1 | 0 | 9.9* | -9 | -1 | 3
NS(=O)(=O)c1ccc(NC(=O)CSc2nnc(-c3cccs3)o2)cc1 | · | · | · | 1 | 4 | · | ·
CCN(CC)C(=O)CSc1nnc(-c2ccc(C(C)(C)C)cc2)n1Cc1ccco1 | · | · | · | 0 | 2 | · | ·
CCc1ccc(Nc2n[n+](-c3ccccc3)c(-c3ccc(OCc4ccccc4)cc3)s2)cc1 | -7 | -2 | -3 | -3 | -3 | · | ·
Cc1ccccc1N1C(=O)C(Oc2ccc(Cl)cc2)C1CNCCCOC(C)C (stereo unspecified) | -9 | -1 | -1 | 5 | 2 | · | ·
N=c1n(Cc2ccccc2)c2ccccc2n1CC(O)COc1ccc(Cl)cc1Cl (stereo unspecified) | 5 | -4 | -5 | 12* | 5 | -2 | -3
Cc1csc(NC(=O)CSc2nnc(-c3ccc(Cl)cc3)n2N)n1 | -8 | -3 | -2 | 10* | -6 | -3 | 1
SMILES | PvdQ acylase | IMP-1 inhibitor | VIM-2 inh | PLC-gamma1 inh | PLC-beta3 inh | PLCgamma1 ctr | PLCb3 confirm
O=C(C1CCCN1S(=O)(=O)c1cccc2ccccc12)N1CCN(c2ccccc2)CC1 (stereo unspecified) | · | · | · | -1 | 3 | · | ·
CC(C)OC(=O)CSc1nc2c(c(C3CC=CCC3)c1C#N)CCC2 (stereo unspecified) | 7 | -3 | -1 | 9.6* | 4 | -7 | -6
N=c1n(Cc2ccc(Cl)cc2)c2ccccc2n1CC(O)COc1ccccc1 (stereo unspecified) | 9 | -3 | -4 | 7 | 4 | · | ·
O=S1(=O)c2ccc(Br)cc2OC[C@@H](c2ccccc2)N1Cc1cn(CCC2OCCCO2)nn1 | · | · | · | -4 | 0 | · | ·
CCc1ccc(OCC(=O)NC(C)(C)C)cc1 | 8 | -2 | -2 | 10* | 4 | -6 | 0
Cc1onc(-c2ccc(Cl)cc2)c1-c1ccn(S(=O)(=O)c2cccc(Cl)c2)n1 | · | · | · | 9.8* | -2 | 1 | -6
CCOc1ccc(C(=O)NC(C(=O)NCC2CCCO2)C(C)C)cc1 (stereo unspecified) | -9 | -1 | -1 | -3 | -9 | · | ·
O=C(Nc1ccc(Cl)cc1F)c1cc(S(=O)(=O)N2CCCCC2)ccc1F | -10 | -3 | -3 | 12* | -2 | -6 | -5
CC(C)CC(N)c1csc(NC(=O)c2cc(C(C)(C)C)nn2Cc2ccccc2)n1 (stereo unspecified) | · | · | · | 16* | 5 | -3 | -1
NC(=O)C1CCN(c2ncc(Br)s2)CC1 | · | · | · | -9 | -11 | · | ·
COc1cccc(-c2nc(N3CCCCC3C)c3ccccc3n2)c1O (stereo unspecified) | -16 | -1 | -2 | 6 | 2 | · | ·
COc1ccccc1NC(=O)Nc1ccc2c(c1)OCCO2 | -5 | -5 | -1 | 2 | 12* | -1 | 1
O=C(COC(=O)Cc1ccc(S(=O)(=O)N2CCCCC2)s1)Nc1ccc2c(c1)OCO2 | -20 | -1 | -3 | -7 | -11 | · | ·
COC(=O)C[C@H]1C=C[C@@H](C(C(=O)OC)C(=O)OC)CN1C(C)=O | -13 | · | · | 31* | 0 | 6 | 1
Cc1ccc(NC(=O)[C@@H]2CC(=O)O[C@@H]2c2ccccc2)cc1C | · | · | · | 1 | 2 | · | ·
O=C(Nc1ccc(Cl)cc1)N1CCN(c2ccccc2)CC1 | -16 | -4 | -1 | 2 | 3 | · | ·
c1coc(CN2CN=C(Nc3nc4ccccc4s3)NC2)c1 | -11 | -3 | -2 | 9.7* | 3 | 1 | 3
CCOC(=O)CC(=O)CSc1ccc2nnc(-c3cccc(F)c3)n2n1 | 7 | -4 | 1 | -41 | -64 | · | ·
COc1cc(C(=O)OCC(=O)N(C)c2ccccc2)cc(OC)c1OC | -17 | -2 | -2 | -2 | -4 | · | ·
O=C(NCCc1csc(-c2cccnc2)n1)c1ccc(Cl)cc1 | -8 | -3 | -1 | 13* | 4 | -1 | 3
COC(=O)c1cc(-c2cccc(OC(F)(F)F)c2)c(=O)n2c1CCC2 | · | · | · | -13 | -16 | · | ·
O=C(CC1SC(=Nc2ccccc2)N(CCc2ccccn2)C1=O)Nc1ccc(F)cc1 (stereo unspecified) | -4 | -5 | -3 | 9.8* | 5 | 3 | 5
CSCCC(NC(=O)c1ccc(Cl)cc1Cl)C(=O)N1CCN(C(=O)c2ccccc2)CC1 (stereo unspecified) | -15 | · | · | 11* | -11 | 0 | 2
